The source made the active and inactive calls. No cut-off for these calls is given here.
Tests used:
IGROV-1 = experiment: Antiproliferative activity against human IGROV1 cells; format: functional, cell-based
Procedure, shortened: (§1)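 Cells plated, then exposed 24 h after seeding to graded drug concentrations for 24 h. Drug removed, 48 h recovery in drug-free medium, surviving cells stained with sulforhodamine B (OD 564). […] BMEC: primary bovine adrenal cultures in DMEM, 20% FCS, heparin, brain extract.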

NCI-H460 [1] = experiment: Antiproliferative activity against human H460 cells; format: functional, cell-based; procedure, shortened: as §1
A2780 [2] = experiment: Antiproliferative activity against doxorubicin-resistant human A2780-dx cells; format: functional, cell-based; procedure, shortened: as §1
MCF7 = experiment: Antiproliferative activity against human MCF7 cells; format: functional, cell-based; procedure, shortened: as §1
MCF7-DOX = experiment: Antiproliferative activity against doxorubicin-resistant human MCF7-dx cells; format: functional, cell-based; procedure, shortened: as §1
A2780 [3] = experiment: Antiproliferative activity against human A2780 cells; format: functional, cell-based; procedure, shortened: as §1
HUVEC = experiment: Antiproliferative activity against human HUVEC; format: functional, cell-based; procedure, shortened: as §1
MeWo = experiment: Antiproliferative activity against human MeWo cells; format: functional, cell-based; procedure, shortened: as §1
HCT-116 = experiment: Antiproliferative activity against human HCT116 cells; format: functional, cell-based; procedure, shortened: as §1
BMEC = experiment: Antiproliferative activity against bovine BMEC; format: functional, cell-based; conditions: Bos taurus; procedure, shortened: as §1
NCI-H460 [4] = experiment: Antitumor activity in CD1 mice implanted with NCI-H460 xenografts at 60 mg/kg, po; format: functional, organism-based; set-up: dose 60 mg/kg; conditions: Homo sapiens
Procedure, shortened: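 NCI-H460 cells (3.0 × 10⁶ in HBSS) injected sc into right flank of female CD-1 nude mice; groups of eight once tumors reached ~30 mg (day 5). Oral 60 mg/kg twice daily, 5 days/week for 3 weeks; controls got vehicle. Caliper volumes (length × width²/2) twice weekly; toxicity scored as % max body-weight loss; Mann-Whitney U test.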

NCI-H460 [5] = experiment: Cell cycle arrest in NCI-H460 cells by accumulation at G2/M phase cell at 3 nM post 24 hrs treatment
NCI-H460 [6] = experiment: Cell cycle arrest in NCI-H460 cells by accumulation at G1/0 phase cell at 3 nM post 24 hrs treatment and 24 hrs recovery; format: functional, Homo sapiens
NCI-H460 [7] = experiment: Cell cycle arrest in NCI-H460 cells by accumulation at G1/0 phase cell at 3 nM post 24 hrs treatment; format: functional, Homo sapiens
NCI-H460 [8] = experiment: Cell cycle arrest in NCI-H460 cells by accumulation at G1/0 phase cell at 3 nM post 24 hrs treatment and 48 hrs recovery; format: functional, Homo sapiens
NCI-H460 [9] = experiment: Cell cycle arrest in NCI-H460 cells by accumulation at G2/M phase cell at 3 nM post 24 hrs treatment and 24 hrs recovery
NCI-H460 [10] = experiment: Cell cycle arrest in NCI-H460 cells by accumulation at G2/M phase cell at 3 nM post 24 hrs treatment and 48 hrs recovery
NCI-H460 [11] = experiment: Cell cycle arrest in NCI-H460 cells by accumulation at S phase cell at 3 nM post 24 hrs treatment and 48 hrs recovery
NCI-H460 [12] = experiment: Cell cycle arrest in NCI-H460 cells by accumulation at S phase cell at 3 nM post 24 hrs treatment and 24 hrs recovery
NCI-H460 [13] = experiment: Cell cycle arrest in NCI-H460 cells by accumulation at S phase cell at 3 nM post 24 hrs treatment

COc1cc(/C=C\c2cc(OP(=O)(O)O)c3ccsc3c2)cc(OC)c1OC
IC50 (IGROV-1): 1.61 µM | IC50 (NCI-H460 [1]): 0.62 µM | IC50 (A2780 [2]): 0.75 µM | IC50 (MCF7): 0.639 µM | IC50 (MCF7-DOX): 0.487 µM | IC50 (A2780 [3]): 0.5 µM | IC50 (HUVEC): 0.083 µM | IC50 (MeWo): 0.83 µM | IC50 (HCT-116): 3 µM | IC50 (BMEC): 0.64 µM | Activity (NCI-H460 [4]): Active

COc1cc(/C=C\c2cc(O)c3c(-c4ccccc4)csc3c2)cc(OC)c1OC
IC50 (BMEC): > 2 µM

COc1cc(/C=C\c2cc(O)c3cc(C)sc3c2)cc(OC)c1OC
IC50 (BMEC): 0.023 µM

COc1cc(/C=C\c2cc(O)c3cc(-c4ccccc4)sc3c2)cc(OC)c1OC
IC50 (BMEC): 23 µM

COc1cc(/C=C\c2cc(O)c3cc(-c4ccccc4)oc3c2)cc(OC)c1OC
IC50 (BMEC): > 2 µM

COc1cc(/C=C/c2cc(OC)c3ccoc3c2)cc(OC)c1OC
IC50 (BMEC): 75 µM

COc1ccc(/C=C\c2cc(OC)c(OC)c(OC)c2)cc1O [COMBRETASTATIN A4]
IC50 (IGROV-1): 0.0103 µM | Activity (NCI-H460 [5]): 79% | Activity (NCI-H460 [6]): 62% | Activity (NCI-H460 [7]): 8% | Activity (NCI-H460 [8]): 55% | IC50 (A2780 [2]): 0.00166 µM | Activity (NCI-H460 [9]): 16% | IC50 (MCF7): 0.002 µM | Activity (NCI-H460 [10]): 27% | IC50 (MCF7-DOX): 0.0023 µM | Activity (NCI-H460 [11]): 18% | IC50 (A2780 [3]): 0.00219 µM | IC50 (HUVEC): 0.0015 µM | IC50 (MeWo): 0.004 µM | IC50 (HCT-116): 0.0019 µM | Activity (NCI-H460 [12]): 22% | Activity (NCI-H460 [13]): 12%

COc1cc(/C=C/c2ccc3cc[nH]c3c2)cc(OC)c1OC
IC50 (BMEC): 1.9 µM

COc1cc(/C=C\c2cc(OC)c3ccoc3c2)cc(OC)c1OC
IC50 (BMEC): 7.5 µM

COc1cc(/C=C/c2cc(O)c3cc(C)oc3c2)cc(OC)c1OC
IC50 (BMEC): 12.3 µM

COc1cc(/C=C\c2ccc3cc[nH]c3c2)cc(OC)c1OC
IC50 (BMEC): 0.028 µM

COc1cc(/C=C\c2cc(O)c3cc(C)oc3c2)cc(OC)c1OC
IC50 (BMEC): 0.093 µM

COc1cc(/C=C/c2cc(O)c3cc(-c4ccccc4)sc3c2)cc(OC)c1OC
IC50 (BMEC): 38 µM

COc1cc(/C=C/c2cc(O)c3c(-c4ccccc4)csc3c2)cc(OC)c1OC
IC50 (BMEC): > 20 µM

COc1cc(/C=C/c2cc(O)c3cc(C)sc3c2)cc(OC)c1OC
IC50 (BMEC): 0.84 µM

COc1cc(/C=C/c2cc(O)c3cc(-c4ccccc4)oc3c2)cc(OC)c1OC
IC50 (BMEC): > 20 µM

— ChEMBL document CHEMBL1147810, “Novel combretastatin analogues endowed with antitumor activity” (J Med Chem, 2006)
